Screening results: PubChem BioAssay, SRMLSC
PTEN del growth: growth suppressors of cells with PTEN tumor suppressor deletion | HCT116 PTEN-null viability, CellTiter-Glo, 60 h; active compounds read low | viability, % at 10 µM | 140,000 compounds, 1.2% hits | AID 827;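 active means viability at or below a set limit, 4 SD under the median of all tested compounds, cut at about 3.7% in these data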;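 further: PTEN knockout HCT116 line with beta catenin targeted HCT116 as companion control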
Lung fibro prol: blocks proliferation of human lung fibroblasts; LL 47 human lung fibroblast viability, ATP luminescence; active compounds read low; viability, % at 10 µM; 85,000 compounds, 1.1% hits;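 active means viability at or below 50% in the single dose screen; inactive means viability above 50%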;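 further: compound exposure lasted 72 h before the ATP readout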
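Test system: LL 47 human lung fibroblasts / Quantity: 1,150 cells in each well / Medium: IMEM growth medium with 15% fetal bovine serum / Incubation: 72 h compound exposure at 37 °C after overnight plating / Detection: CellTiter-Glo luminescence measuring cellular ATP / Read-out: % viability versus median cells-only luminescence / Benchmarks: cell-only wells, no compound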
H69AR growth 86K: blocks growth of human H69AR lung tumor cells. H69AR lung tumor viability, ATP luminescence, 72 h; active compounds read low. viability, % at 10 µM. 85,000 compounds, 6% hits. AID 598;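 active means viability at or below 40%; inactive means viability above 40%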;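 further: multidrug resistant small cell line overexpressing MRP-1 efflux transporter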
HUVEC inhibit: inhibitors of human endothelial cell proliferation | 86,000 compounds, 1.1% hits | viability, % at 10 µM (by protocol) | HUVEC proliferation, CellTiter-Glo luminescence, 72 h; active compounds read low;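 active means viability at or below 30%; inactive means viability above 30%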
bCat KO growth: beta-catenin-lacking colon tumor cell growth suppression | 140,000 compounds, 1.5% hits | HCT116 beta-catenin knockout viability, CellTiter-Glo, 60 h; active compounds read low | viability, % at 10 µM;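 active means viability at or under a set limit, the compound median less 4 SD, cut at about 6% in these data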
Of the large screens only hits and unclear results are named; the others gave an inactive call. The entries come from a sample that favours hits as a whole.

CCCS(=O)(=O)c1c(S(=O)(=O)CCC)c2c(C)cccn2c1C(=O)OC	none
COc1ccc(C2C(C(=O)O)CCC(=O)N2c2ccc(OC)cc2)cc1 (centres undefined)	none
Cc1cc(NCCCN2CCOCC2)n2nc(C)c(-c3ccc(F)cc3)c2n1	H69AR growth 86K 15
COc1ccc(C(=O)Nc2ccccc2C(N)=O)cc1	none
CCNS(=O)(=O)c1ccc2nc(NC(=O)/C=C/c3cc(OC)c(OC)c(OC)c3)sc2c1	none (no result: Lung fibro prol, H69AR growth 86K, HUVEC inhibit)
CC1=[N+](C)c2ccc3ccccc3c2C1(C)C	none (no result: Lung fibro prol, H69AR growth 86K, HUVEC inhibit)
COc1ccc(C(=O)Oc2ccc(=O)n(-c3ccccc3)n2)cc1	none (no result: Lung fibro prol, H69AR growth 86K, HUVEC inhibit)
CCC(C)c1ccc(NC(=S)NCc2cccnc2)cc1 (centres undefined)	none (no result: Lung fibro prol, H69AR growth 86K, HUVEC inhibit)
CCOC(=O)c1c(C)nc2sc(C(=O)Nc3ccccc3)c(N)c2c1-c1ccc(OC)cc1	none (no result: Lung fibro prol, H69AR growth 86K, HUVEC inhibit)
O=C(Nc1ccccc1)Nc1nccs1	none
Cc1ccc2ccc(C(Nc3ccccn3)c3ccccc3)c(O)c2n1 (centres undefined)	H69AR growth 86K 28
OC(CN1c2ccccc2Sc2ccccc21)Cn1nnc2ccccc21 (centres undefined)	PTEN del growth 2.5, H69AR growth 86K 25
C=CCc1ccc(OCC(O)CN2CCC(Cc3ccccc3)CC2)c(OC)c1 (centres undefined)	H69AR growth 86K 21, HUVEC inhibit 14
COC(=O)C1=C(C)NC2=C(C(=O)CCC2)C1c1ccccn1 (centres undefined)	none (no result: PTEN del growth, bCat KO growth)
O=C(/C=C/c1ccccc1)N/C(=C/c1ccccc1)C(=O)NCCCO	none (no result: Lung fibro prol, H69AR growth 86K, HUVEC inhibit)
O=C(Nc1nc2ccccc2s1)c1ccc(Cl)s1	none
CCOc1ccccc1N1CCN(C(=O)C2c3ccccc3Oc3ccccc32)CC1	H69AR growth 86K 19
N#CC1(C#N)COC23CCCCC2C1(C#N)C(=N)O3 (centres undefined)	H69AR growth 86K 8.2
Cc1cc2ccccc2n1CCNC(=O)Cc1cccc2ccccc12	none
CCCC1OC23CCCCC2C(C#N)(C(=N)O3)C1(C#N)C#N (centres undefined)	H69AR growth 86K 22
O=C(C1CC1)N1CCC(c2nc(-c3ccc(S(=O)(=O)N4CCCC4)cc3)no2)CC1	none
CC(C)Cn1c(C(C)C)nc([N+](=O)[O-])c1Sc1ccc(Cl)cn1	H69AR growth 86K 18.8
CN(C)C(=O)CSc1nnc(Cc2ccc([N+](=O)[O-])cc2)o1	none (no result: Lung fibro prol, H69AR growth 86K, HUVEC inhibit)
O=C1c2ccccc2NC(c2ccc(Cl)cc2Cl)N1O (centres undefined)	bCat KO growth 3.5 (no result: H69AR growth 86K)
C[C@]12CCC(=O)C=C1CC[C@@H]1[C@@H]2CC[C@@]2(C)[C@H]1CC[C@]2(O)C(=O)CO	none
Cc1sc2nc(CN3CCCCC3)nc(Cl)c2c1C	bCat KO growth 5.4 (no result: Lung fibro prol, H69AR growth 86K, HUVEC inhibit)
O=c1[nH]c2ccccc2c2nc3ccccn3c12	H69AR growth 86K 35
Cc1cc(NCCCN2CCOCC2)n2ncc(-c3ccccc3)c2n1	H69AR growth 86K 26
CC1CCc2cc(F)ccc2N1C(=O)CSc1nnc2c(n1)[nH]c1ccccc12 (centres undefined)	none (no result: Lung fibro prol, H69AR growth 86K, HUVEC inhibit)
O=C(NCc1ccc(F)cc1)C(=O)Nc1nc(C23CC4CC(CC(C4)C2)C3)cs1	none (no result: Lung fibro prol, H69AR growth 86K, HUVEC inhibit)
CCN(CC(=O)Nc1ccc2c(c1)CCC2)Cc1nc2ccccc2c(=O)[nH]1	H69AR growth 86K 33
COc1cc(C(Nc2ccccn2)c2ccc3ccc(C)nc3c2O)cc(OC)c1O (centres undefined)	PTEN del growth 2.5, Lung fibro prol 38, H69AR growth 86K 0.3, HUVEC inhibit 14, bCat KO growth 2.9
N#CC(C#N)=c1ccc2c(c1)N1C3=C(CCCC3)CC3CCCCC31N=2 (centres undefined)	H69AR growth 86K 18
Cc1ccc(-n2c(-c3c(-c4ccccc4)noc3C)n[nH]c2=S)cc1	none
CCC(C)NC(=O)COc1ccc(Br)c(C)c1 (centres undefined)	none
Cc1c(CCC(C)C)c(=O)n2c([nH]c3ccccc32)c1C#N	H69AR growth 86K 31.1
CC(COc1ccccc1)N(CCCl)Cc1ccccc1 (centres undefined)	H69AR growth 86K 1.7
CCc1ccc(-c2nc(C(N)=O)c3[nH]c(=O)n(-c4ccccc4OC)c3n2)cc1	Lung fibro prol 37.3, H69AR growth 86K 16.4
Cn1c(Oc2ccccc2)c(C=O)c2ccccc21	none (no result: Lung fibro prol, H69AR growth 86K, HUVEC inhibit)
CCOC(=O)Nc1ccc2c(c1)N(C(=O)N1CCN(C)CC1)c1ccccc1S2	none
CCC(C)NC(=O)c1ccccc1NC(=O)COc1ccc(OC)cc1 (centres undefined)	H69AR growth 86K 31.7
Cc1ccc(C(=O)N(c2c(C)n(C)n(-c3ccccc3)c2=O)C(C)C)cc1	none
OCCNc1c2ccccc2nc2c(F)c(F)c(F)c(F)c12	PTEN del growth 1.1, bCat KO growth 1.5 (no result: Lung fibro prol, H69AR growth 86K, HUVEC inhibit)
